In the EternaBench riboswitch data:

System: MS2 coat protein
Assay: apparent Kd, MS2 coat protein; higher = weaker binding; RNA-MaP array; theophylline 2 mM where present
Method in brief: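 Stalled E. coli RNA polymerase produced the designs on Illumina sequencing-chip clusters. SNAP-549-labelled MS2 coat protein was added from 0.7 or 1.5 nM, doubling to 3 µM, without and then with constant ligand, in 100 mM Tris-HCl pH 7.5, 80 mM KCl, 4 mM MgCl2, BSA, DTT, yeast tRNA and Tween-20. The apparent Kd is the median of filtered per-cluster fits of green signal normalised to red-channel RNA signal and control-cluster median Fmax.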

[1] = designed as: ON switch for theophylline, no ligand
[2] = ligand present: theophylline, designed as: ON switch for theophylline
[3] = designed as: OFF switch for theophylline, no ligand
[4] = ligand present: theophylline, designed as: OFF switch for theophylline

Sequence	apparent Kd [1] [nM]	apparent Kd [2] [nM]	apparent Kd [3] [nM]	apparent Kd [4] [nM]
UAUUUUGGGCGCGAGCCCGGGAUAAUUGAUACCAGUGAAGAAGAGCGCCCUUGGCAGCGAAUCCUAACAUGAGGAUCACCCAUGU	47.5	60	–	–
GCACCAGGUACGGAUACCAGCUAUAGGUACAUGUCAGGACAUGAGGAUCACCCAUGUGGUAGCCCUUGGCAGCUGUACCUGGUGC	–	–	17.4	27.2
ACAUGAGGAUCACCCAUGUAACGUCUUGAUACCAGACGAGAAGUAGUCCCUUGGCAGCAAAUACGUGAGGGUCACACAUGUGUAA	–	–	23.4	61.5
AAUUAAUUAACCGAUACCAGCCAACCAAAACAUGAGGAUCACCCAUGUAAGAAGAAGGGUGGCCCUUGGCAGCGGUUAAUUAAUU	27.8	9.07	–	–
CAAACAUGAGGAUCACCCAUGUAAUCAGAUACCAGUGACGAAAGUCACCCUUGGCAGCUGAGUACAUUAGUUCUAAGGUGUUUGA	–	–	44.6	50.2
UGUUUGGUGCGCGAGUGUUGGAUGAUUGAUACCAGUGAAGAAGAGCGCCCUUGGCAGCGAAUCCUAACAUGAGGAUCACCCAUGU	50.8	67.6	–	–
AGACAUGAGGAUCACCCAUGUAGCAUGGAUACCAGAUGUAGAUUAGUCCCUUGGCAGCUGUGGUGAAGUGAUGCAUUGCUCCUAG	–	–	63.2	61.6
ACGACGCAUAGUGAUACCAGUAGAACAUGAGGAUCACCCAUGUCUGUGACGCACCACCUCUGCCCUUGGCAGCACUAUGCGUCAG	22.7	22.9	–	–
UUUGCACAUGAGGAUCACCCAUGUACAGAUACCAGCCUCAUCUACGGCCCUUGGCAGCUGAGACAAUGGUGACGUGACGGGCUUU	–	–	11.7	28.2
UUACGAGGCUAUCCACUUUGAUUUUGUGAUACCAGAAUAAUUUUAUUCCCUUGGCAGCAUGACAUGAGGAUCACCCAUGUGUCUU	38	61.7	–	–
UUUUAAAGCAUGGCGUAUCGGAAAACCGAUACCAGUACAGAAAUGUACCCUUGGCAGCGGAAUUUUACAUGAGGAUCACCCAUGU	–	–	13.1	43.4
UGUAAAAUAACAGAUACCAGCGUGUUAUAAAACAUGAGGAUCACCCAUGUAGUGAUCAAGCGCCCUUGGCAGCUGGUAUUUUAUG	160	129	–	–
ACGAACGAUAGUGAUACCAGACGUACAUGAGGAUCACCCAUGUUGUAAACAUGGUUAAUAGUCCCUUGGCAGCACGAUAAGUUCG	–	–	575	499
UGGUUUGUGAUGGAUACCAGCAGAGAAAACGUUUAUCCUAACAUGAGGAUCACCCAUGUAUGCCCUUGGCAGCUGUUGUGGGCUG	–	–	36	38.9
AGUACUCGAACGGAUACCAGCCGGACAUGAGGAUCACCCAUGUCCUACCAUGUUUCGGUUGGCCCUUGGCAGCCGUUCGUGUACA	425	30.4	–	–
AGCCCUGUACUAGAUACCAGCUACAUGAGGAUCACCCAUGUGCGUCAAGACUGACUGUGUGGCCCUUGGCAGCUGCUCGCAUGUA	–	–	146	208
UUUGAUAGGACAGAUACCAGCGUGUUGUAGAACAUGAGGAUCACCCAUGUAGUGAUCAAGCGCCCUUGGCAGCUGGUUUGUUAGG	170	82.6	–	–
UGUAACAUGAGGAUCACCCAUGUGAGUGAUACCAGAUUAGUAUUAGUCCCUUGGCAGCACGUUGGGCGAGUGUAUAGUCUAUGCG	147	113	–	–
UGUAACAUGAGGAUCACCCAUGUGCACGAUACCAGCUUAUUGAUAGGCCCUUGGCAGCGUAUGCGGAAGCUGUAUAAUAUAUAUC	11.3	12.7	–	–
UUAAGAGGCUAUCAAAUUUGAUUUUGUGAUACCAGAAUAAUUUUAUUCCCUUGGCAGCAUGACAUGAGGAUCACCCAUGUGUCUU	35.4	30.2	–	–
AUUGGGUUAUCAGAUACCAGACUAUUCUAGACAUGAGGAUCACCCAUGUAUUGGGUUUUCGUCCCUUGGCAGCUGUUAAGUUUAA	167	113	–	–
UGUUUUAAAAGUGAUACCAGACAAACAUGAGGAUCACCCAUGUAACAUGAGAGAUAAUAAGUCCCUUGGCAGCACAUAAUUAGUA	31.8	26.4	–	–
AGUGUUAUAACUGAUACCAGACCUUUGCUUAUACAUGAGGAUCACCCAUGUAAAAUGGCGGUCCCUUGGCAGCAGAGAAUACGCA	68	13.2	–	–
UUACAUGAGGAUCACCCAUGUCAUAACGAUACCAGAUAGUUAAUGAUCCCUUGGCAGCGUAAUACCUAGACAUUUAAGUCAUAGG	56.2	19.6	–	–
AACAUGAGGAUCACCCAUGUCAUGUUGGAUACCAGCCAAUAAUAAGGCCCUUGGCAGCUAUAGAUCGAUGAUCCAUGAGGAUCAC	–	–	34.5	25.3
AUCGUACCUGAUGAUACCAGCAUGUGAUCGUAACAUGAGGAUCACCCAUGUAAUCAGUGAUGCCCUUGGCAGCAUGAUCGGUACA	97.7	20.5	–	–
